Values after ≈ are worked out from the molar mass of the structure shown. Blank lines part the entries; values can stand above or below the compound they belong to. Active and inactive are the calls of the source. The rule behind the calls is not given here.
How the values were obtained:
[1] = target: T1, Peptidoglycan D,D-transpeptidase MrdA (Escherichia coli K-12, UniProt P0AD65); assay: (§1) Inhibition of bocillin-FL binding to Escherichia coli K12 NusA-fused/His6-tagged PBP2 (57 to 615 residues) expressed in Escherichia coli BL21(DE3) preincubated for 30 mins followed by bocillin-FL addition by RT-fluorescence anisotropy method
T1 sequence (P0AD65 whole entry): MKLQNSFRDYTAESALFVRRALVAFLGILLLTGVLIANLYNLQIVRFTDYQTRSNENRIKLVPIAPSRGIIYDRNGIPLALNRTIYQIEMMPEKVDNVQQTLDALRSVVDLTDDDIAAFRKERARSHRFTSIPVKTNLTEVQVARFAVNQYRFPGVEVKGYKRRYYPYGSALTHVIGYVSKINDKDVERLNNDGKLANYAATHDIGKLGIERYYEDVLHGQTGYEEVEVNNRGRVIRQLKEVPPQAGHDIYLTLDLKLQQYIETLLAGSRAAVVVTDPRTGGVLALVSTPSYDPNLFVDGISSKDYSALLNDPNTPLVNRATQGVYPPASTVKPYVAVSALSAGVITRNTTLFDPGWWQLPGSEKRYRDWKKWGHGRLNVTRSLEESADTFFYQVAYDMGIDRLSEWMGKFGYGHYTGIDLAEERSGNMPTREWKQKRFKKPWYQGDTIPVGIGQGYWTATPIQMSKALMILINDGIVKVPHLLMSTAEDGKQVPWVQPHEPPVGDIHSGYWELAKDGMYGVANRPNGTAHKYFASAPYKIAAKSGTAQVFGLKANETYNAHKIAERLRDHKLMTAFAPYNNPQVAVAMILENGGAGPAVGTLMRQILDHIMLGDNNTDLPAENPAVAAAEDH

[2] = target: T2, Penicillin-binding protein 1A (Escherichia coli K-12) (UniProt P02918); assay: Inhibition of Escherichia coli PBP1a
T2 sequence (whole entry): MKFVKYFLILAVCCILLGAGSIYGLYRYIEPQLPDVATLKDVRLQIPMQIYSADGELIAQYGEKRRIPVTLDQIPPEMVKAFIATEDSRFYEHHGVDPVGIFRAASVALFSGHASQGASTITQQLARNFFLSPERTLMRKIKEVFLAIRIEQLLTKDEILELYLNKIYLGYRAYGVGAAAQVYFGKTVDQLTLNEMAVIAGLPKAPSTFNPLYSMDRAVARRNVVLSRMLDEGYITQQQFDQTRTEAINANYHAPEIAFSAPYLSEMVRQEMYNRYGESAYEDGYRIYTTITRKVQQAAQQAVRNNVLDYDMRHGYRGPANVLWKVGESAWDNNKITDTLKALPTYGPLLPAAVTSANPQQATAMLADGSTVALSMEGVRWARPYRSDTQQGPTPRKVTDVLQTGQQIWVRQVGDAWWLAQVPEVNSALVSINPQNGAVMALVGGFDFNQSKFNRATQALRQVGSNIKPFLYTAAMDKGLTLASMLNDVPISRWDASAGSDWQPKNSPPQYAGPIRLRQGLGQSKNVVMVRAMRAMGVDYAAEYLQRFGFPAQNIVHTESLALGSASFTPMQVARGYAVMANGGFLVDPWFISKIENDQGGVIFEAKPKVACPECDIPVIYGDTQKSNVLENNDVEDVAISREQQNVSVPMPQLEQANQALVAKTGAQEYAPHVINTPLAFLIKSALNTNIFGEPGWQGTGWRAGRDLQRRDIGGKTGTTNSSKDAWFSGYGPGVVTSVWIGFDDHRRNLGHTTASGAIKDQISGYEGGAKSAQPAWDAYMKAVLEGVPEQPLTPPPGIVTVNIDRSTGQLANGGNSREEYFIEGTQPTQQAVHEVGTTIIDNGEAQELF

[3] = target: T3, Penicillin-binding protein 1B (Escherichia coli K-12) (UniProt P02919); assay: Inhibition of Escherichia coli PBP1b
T3 sequence (whole entry): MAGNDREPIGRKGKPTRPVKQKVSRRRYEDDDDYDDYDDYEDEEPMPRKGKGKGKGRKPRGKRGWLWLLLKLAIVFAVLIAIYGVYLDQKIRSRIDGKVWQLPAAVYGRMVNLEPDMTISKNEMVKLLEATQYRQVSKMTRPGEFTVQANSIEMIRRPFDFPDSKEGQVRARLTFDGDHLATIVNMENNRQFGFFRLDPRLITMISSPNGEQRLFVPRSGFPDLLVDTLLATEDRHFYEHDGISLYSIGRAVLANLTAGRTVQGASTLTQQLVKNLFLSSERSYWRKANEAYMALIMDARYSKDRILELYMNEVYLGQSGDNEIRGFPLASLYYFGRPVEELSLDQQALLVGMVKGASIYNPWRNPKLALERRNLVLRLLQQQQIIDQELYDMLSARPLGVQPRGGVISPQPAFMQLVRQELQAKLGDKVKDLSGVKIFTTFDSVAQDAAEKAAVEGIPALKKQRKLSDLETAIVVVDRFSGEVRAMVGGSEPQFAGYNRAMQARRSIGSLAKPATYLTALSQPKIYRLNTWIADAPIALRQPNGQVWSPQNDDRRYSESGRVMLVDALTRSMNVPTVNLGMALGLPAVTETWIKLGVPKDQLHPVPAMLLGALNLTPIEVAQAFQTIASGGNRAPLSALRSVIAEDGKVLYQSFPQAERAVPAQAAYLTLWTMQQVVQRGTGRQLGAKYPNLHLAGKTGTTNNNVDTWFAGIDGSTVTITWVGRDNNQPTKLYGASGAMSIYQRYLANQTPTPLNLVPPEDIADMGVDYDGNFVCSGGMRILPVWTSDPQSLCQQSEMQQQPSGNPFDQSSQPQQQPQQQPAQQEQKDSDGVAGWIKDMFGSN

[4] = system: Escherichia coli; assay: Inhibition of Escherichia coli PBP3
[5] = system: Escherichia coli; assay: Antibacterial activity against Escherichia coli UFR39 measured after 16 to 20 hrs by broth microdilution method; assay type: functional
Procedure, shortened: (§2)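 Broth microdilution MICs following CLSI M7-A7, run against genotyped carbapenem-resistant E. coli and P. aeruginosa strains.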

[6] = system: Pseudomonas aeruginosa; assay: Antibacterial activity against Pseudomonas aeruginosa UFR49 measured after 16 to 20 hrs by broth microdilution method; assay type: functional
[7] = target: T4, Peptidoglycan D,D-transpeptidase MrdA (Escherichia coli K-12) (UniProt P0AD65); assay: as §1
T4 sequence (whole entry): T1 sequence (P0AD65 whole entry)

[8] = target: T4, Peptidoglycan D,D-transpeptidase MrdA (Escherichia coli K-12); assay: Binding affinity to Escherichia coli K12 NusA-fused/His6-tagged PBP2 (57 to 615 residues) expressed in Escherichia coli BL21(DE3) assessed as melting temperature at protein to compound ratio of 1:10 measured after 30 mins using SYPRO orange dye by RT-PCR-based fluorescence assay (reference value: 47 +/- 0.5 degC)
Procedure, shortened: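 Thermal unfolding was monitored with SYPRO Orange dye in a real-time PCR instrument, at a protein/ligand ratio of 1/10. Tm was taken at the inflexion point of the denaturation curve and reported ±0.5 °C.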

[9] = system: Escherichia coli; assay: Antibacterial activity against Escherichia coli clinical isolates measured after 16 to 20 hrs by broth microdilution method; assay type: functional; procedure, shortened: as §2
[10] = system: Pseudomonas aeruginosa; assay: Antibacterial activity against Pseudomonas aeruginosa clinical isolates measured after 16 to 20 hrs by broth microdilution method; assay type: functional; procedure, shortened: as §2
[11] = target: T2, Penicillin-binding protein 1A (Escherichia coli K-12); assay: Inhibition of Escherichia coli PBP1a up to 200 uM
[12] = target: T3, Penicillin-binding protein 1B (Escherichia coli K-12); assay: Inhibition of Escherichia coli PBP1b up to 200 uM
[13] = system: Escherichia coli; assay: Inhibition of Escherichia coli PBP3 up to 200 uM
[14] = target: Penicillin-binding protein 1A (Pseudomonas aeruginosa PAO1) (UniProt Q07806); assay: Inhibition of Pseudomonas aeruginosa PBP1a up to 200 uM
Penicillin-binding protein 1A (Pseudomonas aeruginosa PAO1), sequence (Q07806 whole entry): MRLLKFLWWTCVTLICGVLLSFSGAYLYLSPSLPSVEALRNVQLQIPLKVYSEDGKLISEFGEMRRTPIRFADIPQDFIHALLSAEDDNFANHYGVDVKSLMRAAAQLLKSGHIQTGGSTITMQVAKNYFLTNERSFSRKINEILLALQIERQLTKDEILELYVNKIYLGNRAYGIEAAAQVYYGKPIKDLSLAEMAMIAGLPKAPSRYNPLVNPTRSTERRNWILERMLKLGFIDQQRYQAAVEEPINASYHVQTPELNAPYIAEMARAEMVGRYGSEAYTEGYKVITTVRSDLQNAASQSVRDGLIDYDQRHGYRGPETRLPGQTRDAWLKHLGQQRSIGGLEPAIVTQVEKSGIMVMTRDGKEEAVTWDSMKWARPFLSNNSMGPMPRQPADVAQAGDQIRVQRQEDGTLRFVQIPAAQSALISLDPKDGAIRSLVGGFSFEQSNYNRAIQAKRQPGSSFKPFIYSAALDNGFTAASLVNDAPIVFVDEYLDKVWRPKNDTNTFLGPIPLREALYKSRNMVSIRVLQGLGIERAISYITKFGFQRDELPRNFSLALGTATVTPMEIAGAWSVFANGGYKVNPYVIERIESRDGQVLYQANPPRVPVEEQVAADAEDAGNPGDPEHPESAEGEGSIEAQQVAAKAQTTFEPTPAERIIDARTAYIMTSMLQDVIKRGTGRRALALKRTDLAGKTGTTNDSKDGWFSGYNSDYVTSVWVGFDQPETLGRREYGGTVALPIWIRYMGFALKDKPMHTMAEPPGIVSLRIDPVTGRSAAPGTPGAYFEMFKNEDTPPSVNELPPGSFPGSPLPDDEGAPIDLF

[15] = target: T5, Penicillin-binding protein 1B (Pseudomonas aeruginosa) (UniProt Q9X6W0); assay: Inhibition of Pseudomonas aeruginosa PBP1b up to 200 uM
T5 sequence (whole entry): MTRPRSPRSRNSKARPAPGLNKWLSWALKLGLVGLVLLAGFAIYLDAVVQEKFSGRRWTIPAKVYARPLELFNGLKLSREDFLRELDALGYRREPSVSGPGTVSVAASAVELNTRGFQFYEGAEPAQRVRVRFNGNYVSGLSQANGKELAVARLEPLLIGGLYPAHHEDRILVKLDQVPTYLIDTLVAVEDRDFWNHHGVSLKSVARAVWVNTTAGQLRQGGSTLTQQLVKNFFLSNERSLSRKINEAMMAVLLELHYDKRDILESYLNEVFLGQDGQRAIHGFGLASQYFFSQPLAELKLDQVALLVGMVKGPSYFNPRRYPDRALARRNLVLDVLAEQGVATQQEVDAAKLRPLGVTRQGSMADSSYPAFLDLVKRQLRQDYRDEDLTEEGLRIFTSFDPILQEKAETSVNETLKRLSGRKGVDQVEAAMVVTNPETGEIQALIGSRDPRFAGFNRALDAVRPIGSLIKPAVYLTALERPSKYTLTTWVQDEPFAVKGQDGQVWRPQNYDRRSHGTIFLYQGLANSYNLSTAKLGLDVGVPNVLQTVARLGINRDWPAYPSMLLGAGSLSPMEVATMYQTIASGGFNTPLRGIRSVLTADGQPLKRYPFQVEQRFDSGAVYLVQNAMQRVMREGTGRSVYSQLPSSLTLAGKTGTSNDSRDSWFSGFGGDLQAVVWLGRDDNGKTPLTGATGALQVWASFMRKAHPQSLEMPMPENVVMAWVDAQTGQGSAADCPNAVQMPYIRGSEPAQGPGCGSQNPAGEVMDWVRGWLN

[16] = target: Penicillin-binding protein 3 (Pseudomonas aeruginosa) (UniProt Q51504); assay: Inhibition of Pseudomonas aeruginosa PBP3 up to 200 uM
Penicillin-binding protein 3 (Pseudomonas aeruginosa), sequence (Q51504 as listed by the source): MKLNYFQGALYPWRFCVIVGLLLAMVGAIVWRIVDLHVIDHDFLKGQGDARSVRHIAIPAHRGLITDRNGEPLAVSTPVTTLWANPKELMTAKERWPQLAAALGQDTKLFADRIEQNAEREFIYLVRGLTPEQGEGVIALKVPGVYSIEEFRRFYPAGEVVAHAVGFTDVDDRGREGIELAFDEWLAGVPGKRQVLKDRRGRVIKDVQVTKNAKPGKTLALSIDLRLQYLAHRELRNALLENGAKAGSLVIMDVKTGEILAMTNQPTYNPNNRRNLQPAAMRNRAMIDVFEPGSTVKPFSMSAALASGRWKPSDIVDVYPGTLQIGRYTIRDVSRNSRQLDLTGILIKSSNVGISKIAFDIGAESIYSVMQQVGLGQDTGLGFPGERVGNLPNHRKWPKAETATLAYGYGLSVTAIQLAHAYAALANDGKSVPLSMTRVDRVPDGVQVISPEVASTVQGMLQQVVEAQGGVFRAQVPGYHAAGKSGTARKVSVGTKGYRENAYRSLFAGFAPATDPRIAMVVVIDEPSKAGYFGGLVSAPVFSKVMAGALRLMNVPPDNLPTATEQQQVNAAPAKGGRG

[17] = target: Beta-lactamase TEM (Bacteria) (UniProt P62593); assay: Inhibition of bacterial beta-lactamase TEM-1
Beta-lactamase TEM (Bacteria), sequence (P62593 whole entry): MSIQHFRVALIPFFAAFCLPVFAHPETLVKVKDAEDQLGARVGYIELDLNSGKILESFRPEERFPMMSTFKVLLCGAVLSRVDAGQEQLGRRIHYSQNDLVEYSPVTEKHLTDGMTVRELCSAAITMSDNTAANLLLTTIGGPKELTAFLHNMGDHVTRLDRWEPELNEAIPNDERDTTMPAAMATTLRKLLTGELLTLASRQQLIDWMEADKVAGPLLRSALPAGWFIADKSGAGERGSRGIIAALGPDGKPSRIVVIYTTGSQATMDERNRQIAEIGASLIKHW

[18] = system: Bacteria; assay: Inhibition of bacterial beta-lactamase SHV-1
[19] = system: Bacteria; assay: Inhibition of bacterial beta-lactamase CTX-M-15
[20] = system: Bacteria; assay: Inhibition of bacterial beta-lactamase KPC-2
[21] = system: Enterobacter cloacae; assay: Inhibition of Enterobacter cloacae P99 AmpC
[22] = system: Bacteria; assay: Inhibition of bacterial CMY-37
[23] = system: Bacteria; assay: Inhibition of bacterial OXA-15
[24] = system: Bacteria; assay: Inhibition of bacterial OXA-48

Structure (SMILES): O=C1N2CCCC(C2)N1OS(=O)(=O)[O-].[Na+] (stereo not drawn)
IC50 [1]: > 200000 nM
inhibition [2]: inactive
inhibition [3]: inactive
inhibition [4]: inactive
MIC [5]: > 32 µg/mL
MIC [6]: > 32 µg/mL

Structure (SMILES): O=C1N2CC=C(c3cccnc3)C(C2)N1OS(=O)(=O)[O-].[Na+] (stereo not drawn)
inhibition [7]: Active
inhibition [2]: inactive
inhibition [3]: inactive
inhibition [4]: inactive
MIC [6]: > 32 µg/mL

Structure (SMILES): CC(C)(O/N=C(\C(=O)N[C@@H]1C(=O)N2C(C(=O)[O-])=C(C[n+]3ccccc3)CS[C@H]12)c1csc(N)n1)C(=O)O [CEFTAZIDIME]
MIC [5]: > 256 µg/mL
MIC [6]: 64 µg/mL (≈ 117 µM)
MIC50 [9]: > 32 µg/mL
MIC90 [9]: > 32 µg/mL
MIC50 [10]: > 32 µg/mL
MIC90 [10]: > 32 µg/mL

Structure (SMILES): C[C@@H](O)[C@H]1C(=O)N2C(C(=O)O)=C(S[C@@H]3CN[C@H](C(=O)N(C)C)C3)[C@H](C)[C@H]12 [MEROPENEM]
MIC [5]: 128 µg/mL (≈ 334 µM)
MIC50 [9]: 0.5 µg/mL (≈ 1.3 µM)
MIC90 [9]: > 32 µg/mL
MIC50 [10]: 8 µg/mL (≈ 20.9 µM)
MIC90 [10]: > 32 µg/mL

Further lines, results first:

Tm [8]: 55.5 °C
IC50 [1]: 10 nM
inhibition [2]: inactive
inhibition [3]: inactive
inhibition [4]: inactive
MIC [5]: 0.016 µg/mL (≈ 0.0506 µM)
MIC [6]: 2 µg/mL (≈ 6.32 µM)
MIC50 [9]: 0.031 µg/mL (≈ 0.098 µM)
MIC90 [9]: > 32 µg/mL
MIC50 [10]: 1 µg/mL (≈ 3.16 µM)
MIC90 [10]: 16 µg/mL (≈ 50.6 µM)
inhibition [11]: inactive
inhibition [12]: inactive
inhibition [13]: inactive
inhibition [14]: inactive
inhibition [15]: inactive
inhibition [16]: inactive
inhibition [17]: Active
inhibition [18]: Active
inhibition [19]: Active
inhibition [20]: Active
inhibition [21]: Active
inhibition [22]: Active
inhibition [23]: Active
inhibition [24]: Active
Structure (SMILES): NC[C@@H]1C=C(c2cnco2)[C@@H]2CN1C(=O)N2OS(=O)(=O)O (relative stereo)

IC50 [1]: 590 nM
MIC [5]: 16 to 32 µg/mL
MIC [6]: > 32 µg/mL
MIC50 [9]: 32 µg/mL
MIC90 [9]: > 32 µg/mL
MIC50 [10]: > 32 µg/mL
MIC90 [10]: > 32 µg/mL
Structure (SMILES): NC(=O)[C@@H]1CC[C@@H]2CN1C(=O)N2OS(=O)(=O)[O-].[Na+] [AVIBACTAM SODIUM]

MIC50 [9]: 32 µg/mL (≈ 81.8 µM)
MIC90 [9]: > 32 µg/mL
MIC50 [10]: 8 µg/mL (≈ 20.4 µM)
MIC90 [10]: 16 µg/mL (≈ 40.9 µM)
Structure (SMILES): O=C(NNC(=O)[C@@H]1CC[C@@H]2CN1C(=O)N2OS(=O)(=O)O)[C@@H]1CCCNC1 [ZIDEBACTAM]
